Data reported in paper PMC8592288 (Bioorganic chemistry, 2021).

What was measured:
RAW264.7 = test: Griess assay, NO in IFNγ/LPS-activated RAW264.7 macrophages; assay type: cell-based, mouse; conditions: INFγ/LPS activated RAW264.7; 1,25(OH)2D3 20 nM, CTA 5 and 20 μM; 24-hour treatment
IL-1β [1] = test: HTRF IL1β cytokine assay, supernatant of activated RAW264.7 macrophages; assay type: cell-based, mouse; conditions: INFγ/LPS activated RAW264.7; 1,25(OH)2D3 20 nM, CTA 20 μM
hFXR = hFXR (Homo sapiens, UniProt Q96RI1); test: FXR transcription assay, BSEP-luciferase in HeLa cells; assay type: cell-based; conditions: 24 h
In short: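 HeLa cells grown in DMEM high glucose with 10% FCS, seeded at 8000 cells/well 24 h before transfection, then switched to 0.5% charcoal-stripped FCS. Calcium phosphate co-transfection with pcDNA3-hFXR, pSG5-hRXR, a BSEP promoter-luciferase (pGL3basic) reporter and pRL-SV40. Test compound added in 0.1% DMSO in phenol red-free medium for 24 h. Dual-Glo luciferase read-out. Controls: 0.1% DMSO and 1 μM GW4064. Triplicates, four independent repeats.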

RARα = RARα (Homo sapiens, UniProt P10276); test: Gal4 hybrid reporter transcription assay in HEK293T cells; assay type: cell-based; conditions: 1 μM CTA, 16 h
In short: (§1)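 HEK293T cells transfected using Lipofectamine LTX with pFR-Luc, pRL-SV40 and pFA-CMV plasmids encoding Gal4 fusions of the human receptor LBDs. Cells then held 16 h in OptiMEM with penicillin/streptomycin, 1 μM test compound and 0.1% DMSO. Dual-Glo luciferase read-out. Controls: 0.1% DMSO, and 1 μM TO901317 or 1 μM tretinoin as reference agonists. Duplicates, four independent repeats.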

ERβ-LBD = ERβ-LBD (Homo sapiens, UniProt Q92731); test: Fluorescence polarization coactivator binding assay; assay type: biochemical
In short: (§2)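 For ERα and ERβ, 1 μM LBD was mixed with 7 nM Texas Red-SRC2–2 coactivator peptide and 100 nM estradiol. After 3 h at room temperature, fluorescence polarization was read at Ex/Em 595/615 nm. Two independent experiments in quadruplicate.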

HEK293 cells = test: Viability assay, CellTiter-Glo; assay type: cell-based; conditions: HEK293, 18 h exposure
In short: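 HEK293 cells transfected and dosed as in the VDR transcription assay. After 18 h at 37 °C, 5% CO2, CellTiter-Glo luminescence measured (intracellular ATP). Eight measurements per concentration, averaged with SEM. LD50 derived by non-linear regression.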

VDR [2] = target: T1, VDR (Homo sapiens, UniProt P11473); test: VDR-mediated transcription assay, CYP24A1-luciferase reporter in HEK293 cells; assay type: cell-based; conditions: HEK293, maximum reached before decrease due to toxicity
T1 sequence (P11473 1-427): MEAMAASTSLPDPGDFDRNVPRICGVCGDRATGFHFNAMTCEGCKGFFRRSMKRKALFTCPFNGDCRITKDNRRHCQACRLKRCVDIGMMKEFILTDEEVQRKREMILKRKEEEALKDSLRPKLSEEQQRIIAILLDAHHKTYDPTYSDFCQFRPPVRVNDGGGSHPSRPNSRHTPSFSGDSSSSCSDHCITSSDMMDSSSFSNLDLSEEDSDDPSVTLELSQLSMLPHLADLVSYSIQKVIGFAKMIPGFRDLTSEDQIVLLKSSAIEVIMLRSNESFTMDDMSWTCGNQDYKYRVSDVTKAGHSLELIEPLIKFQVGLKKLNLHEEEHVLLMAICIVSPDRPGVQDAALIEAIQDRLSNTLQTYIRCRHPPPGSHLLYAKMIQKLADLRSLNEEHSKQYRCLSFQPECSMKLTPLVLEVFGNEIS
In short: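 HEK293 cells grown in DMEM high glucose with NEAA, 10 mM HEPES and 10% FBS. Transfected with VDR-CMV and CYP24A1 promoter-luciferase plasmids (Lipofectamine LTX/PLUS) for 16 h at 37 °C. Cells replated at 400,000 cells/mL onto Matrigel-treated 384-well plates for 4 h. […] Bright-Glo luminescence; n = 8; non-linear regression.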

GST-hPXR-LBD = GST-hPXR-LBD (Homo sapiens, UniProt O75469); test: TR-FRET competition assay for PXR; assay type: binding; conditions: CTA at 10 or 50 μM
In short: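 TR-FRET competition in pH 7.5 buffer (50 mM Tris, 50 mM KCl, 20 mM MgCl2, 1 mM CHAPS, 0.1 mg/mL BSA, 0.05 mM DTT). Test compound added in DMSO (0.4% final); TO901317 as positive control. After 30 min, excitation 340 nm, ratio 520/490 nm ×10000. n = 8.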

RXRα-LBD = RXRα-LBD (Homo sapiens, UniProt P19793); test: Fluorescence polarization coactivator binding assay; assay type: biochemical
In short: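 RXRα-LBD (1 μM) combined with Texas Red-SRC2–3 peptide (7 nM) and bexarotene (2 μM). Incubated 3 h at room temperature; polarization detected at 595/615 nm. Two independent experiments, each in quadruplicate.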

LXR β = LXR β (Homo sapiens, UniProt P55055); test: Gal4 hybrid reporter transcription assay in HEK293T cells; assay type: cell-based; conditions: 1 μM CTA, 16 h
In short: as §1

GST-CAR-LBD = GST-CAR-LBD (Homo sapiens, UniProt Q14994); test: TR-FRET coactivator binding assay for CAR; assay type: biochemical; conditions: CTA at 10 or 50 μM
RAW264.7 cells = test: Cytotoxicity on RAW264.7 cells, CellTiter-Glo; assay type: cell-based, mouse; conditions: RAW264.7, concentrations up to 100 μM
ERα-LBD = ERα-LBD (Homo sapiens, UniProt P03372); test: Fluorescence polarization coactivator binding assay; assay type: biochemical
In short: as §2

CYP24A1 [3] = conditions: at 7.5 μM; cited from earlier work
IL-1β [4] = test: RT-PCR of IL-1β in IFNγ/LPS-activated RAW264.7 macrophages; assay type: cell-based, mouse; conditions: INFγ/LPS activated RAW264.7, CTA 5 and 20 μM
PPARγ-LBD = PPARγ-LBD (Homo sapiens, UniProt P37231); test: Fluorescence polarization coactivator binding assay; assay type: biochemical
In short: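 Mix of PPARγ-LBD (5 μM), Texas Red-labelled DRIP2 coactivator peptide (7 nM) and rosiglitazone (5 μM). Held 3 h at room temperature, then fluorescence polarization read at Ex/Em 595/615 nm. Two independent experiments in quadruplicate.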

LXR α = LXR α (Homo sapiens, UniProt Q13133); test: Gal4 hybrid reporter transcription assay in HEK293T cells; assay type: cell-based; conditions: 1 μM CTA, 16 h
In short: as §1

TRα-LBD = TRα-LBD (Homo sapiens, UniProt P10827); test: Fluorescence polarization coactivator binding assay; assay type: biochemical
In short: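 FP coactivator binding with TRα-LBD (1 μM), Texas Red-labelled SRC2–2 (7 nM) and triiodothyronine (100 nM). Incubated 3 h at room temperature; polarization read at 595/615 nm (Ex/Em). Two independent experiments, quadruplicate wells.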

CYP24A1 [5] = test: RT-PCR of VDR target gene CYP24A1 in Caco2 cells; assay type: cell-based, human
[6] = system: ligand binding domain (LBD) of the VDR; conditions: two-hybrid assay; cited from earlier work
[7] = subcutaneous administration; cited from earlier work
AR-LBD = AR-LBD (Homo sapiens, UniProt P10275); test: Fluorescence polarization coactivator binding assay; assay type: biochemical
In short: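 Coactivator recruitment read by fluorescence polarization. AR-LBD at 5 μM with 7 nM Texas Red-labelled SRC2–3 peptide and 100 nM dihydrotestosterone. Incubated 3 h at room temperature, then read at Ex/Em 595/615 nm. Two independent experiments, each in quadruplicate.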

TRβ-LBD = TRβ-LBD (Homo sapiens, UniProt P10828); test: Fluorescence polarization coactivator binding assay; assay type: biochemical
In short: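 TRβ-LBD used at 0.8 μM, with 7 nM Texas Red-SRC2–2 peptide and 1 μM triiodothyronine. Incubated 3 h at room temperature; fluorescence polarization measured at Ex/Em 595/615 nm. Two independent experiments in quadruplicate.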

VDR [8] = target: T1, VDR; test: VDR transcription assay in the presence of 100 nM 1,25; assay type: cell-based
iNOS = test: RT-PCR of iNOS in IFNγ/LPS-activated RAW264.7 macrophages; assay type: cell-based, mouse; conditions: INFγ/LPS activated RAW264.7, CTA 5 and 20 μM
[9] = target: T2, Danio Rerio vitamin D receptor ligand binding domain (Danio rerio, UniProt Q9PTN2 156-453); test: crystal structure
T2 sequence (looked up): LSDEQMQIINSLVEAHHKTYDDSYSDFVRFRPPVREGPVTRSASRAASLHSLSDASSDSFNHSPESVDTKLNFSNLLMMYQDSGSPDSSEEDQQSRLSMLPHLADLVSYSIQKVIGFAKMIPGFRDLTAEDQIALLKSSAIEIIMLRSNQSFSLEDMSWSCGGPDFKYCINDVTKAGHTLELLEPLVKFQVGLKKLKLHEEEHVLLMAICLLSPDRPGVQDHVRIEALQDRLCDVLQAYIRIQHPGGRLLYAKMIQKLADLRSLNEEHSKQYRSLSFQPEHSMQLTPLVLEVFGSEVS

GST-CAR-LBD, sequence (Q14994 109-352 limits assumed): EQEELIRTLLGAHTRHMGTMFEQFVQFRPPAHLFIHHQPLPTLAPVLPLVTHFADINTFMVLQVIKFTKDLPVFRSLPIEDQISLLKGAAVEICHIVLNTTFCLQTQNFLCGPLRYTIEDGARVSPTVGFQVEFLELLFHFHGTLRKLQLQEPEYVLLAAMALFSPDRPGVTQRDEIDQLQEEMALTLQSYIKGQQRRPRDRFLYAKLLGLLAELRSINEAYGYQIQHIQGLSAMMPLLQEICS
TRα-LBD, sequence (P10827 148-410 isoform P10827-2 limits assumed): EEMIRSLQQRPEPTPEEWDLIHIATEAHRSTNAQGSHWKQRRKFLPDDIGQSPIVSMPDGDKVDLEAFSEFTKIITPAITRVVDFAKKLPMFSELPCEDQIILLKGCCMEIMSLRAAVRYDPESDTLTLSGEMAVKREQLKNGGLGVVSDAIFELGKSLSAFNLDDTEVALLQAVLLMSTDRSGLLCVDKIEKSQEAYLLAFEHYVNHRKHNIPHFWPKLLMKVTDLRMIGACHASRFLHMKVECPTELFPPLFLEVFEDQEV
ERα-LBD, sequence (P03372 311-547 limits assumed, species assumed): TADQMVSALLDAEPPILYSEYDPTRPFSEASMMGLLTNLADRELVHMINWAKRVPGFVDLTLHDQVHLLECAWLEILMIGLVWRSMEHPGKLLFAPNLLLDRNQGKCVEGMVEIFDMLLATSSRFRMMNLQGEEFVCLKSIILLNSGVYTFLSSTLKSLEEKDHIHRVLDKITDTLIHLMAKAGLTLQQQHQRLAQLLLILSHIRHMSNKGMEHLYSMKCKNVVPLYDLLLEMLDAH
hFXR, sequence (Q96RI1 whole entry): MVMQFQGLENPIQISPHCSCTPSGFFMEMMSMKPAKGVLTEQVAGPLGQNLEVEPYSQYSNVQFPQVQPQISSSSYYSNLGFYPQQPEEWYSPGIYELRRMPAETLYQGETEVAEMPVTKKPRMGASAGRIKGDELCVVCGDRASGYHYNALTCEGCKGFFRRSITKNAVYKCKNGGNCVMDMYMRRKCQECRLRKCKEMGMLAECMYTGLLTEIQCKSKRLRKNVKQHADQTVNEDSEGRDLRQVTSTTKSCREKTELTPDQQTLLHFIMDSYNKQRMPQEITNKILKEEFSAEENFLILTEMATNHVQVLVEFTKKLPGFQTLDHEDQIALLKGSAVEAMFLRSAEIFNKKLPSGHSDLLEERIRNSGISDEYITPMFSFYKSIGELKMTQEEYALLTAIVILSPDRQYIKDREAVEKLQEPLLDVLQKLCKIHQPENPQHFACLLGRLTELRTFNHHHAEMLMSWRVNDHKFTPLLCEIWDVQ
hFXR, sequence (P19793 whole entry partner): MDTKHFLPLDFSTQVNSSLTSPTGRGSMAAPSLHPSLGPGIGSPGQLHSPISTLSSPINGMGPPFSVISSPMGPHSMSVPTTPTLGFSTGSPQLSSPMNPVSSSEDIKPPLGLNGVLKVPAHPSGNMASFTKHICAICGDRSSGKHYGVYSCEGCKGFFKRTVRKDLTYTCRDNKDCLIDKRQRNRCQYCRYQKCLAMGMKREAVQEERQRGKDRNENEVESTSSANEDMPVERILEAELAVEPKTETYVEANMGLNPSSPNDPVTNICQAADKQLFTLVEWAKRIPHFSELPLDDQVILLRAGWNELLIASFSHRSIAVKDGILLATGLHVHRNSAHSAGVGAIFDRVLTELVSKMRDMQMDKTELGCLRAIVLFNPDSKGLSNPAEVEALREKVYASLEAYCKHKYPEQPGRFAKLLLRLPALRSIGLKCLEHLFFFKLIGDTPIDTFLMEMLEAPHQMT
LXR β, sequence (P55055 222-460 limits assumed): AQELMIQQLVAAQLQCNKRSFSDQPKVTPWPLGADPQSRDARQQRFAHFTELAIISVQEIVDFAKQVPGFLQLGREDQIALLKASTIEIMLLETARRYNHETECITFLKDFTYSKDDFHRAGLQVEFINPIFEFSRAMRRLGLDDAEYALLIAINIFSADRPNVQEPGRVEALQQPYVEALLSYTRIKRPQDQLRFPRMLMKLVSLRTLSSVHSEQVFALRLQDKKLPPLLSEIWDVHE
PPARγ-LBD, sequence (P37231 238-503 limits assumed, species assumed): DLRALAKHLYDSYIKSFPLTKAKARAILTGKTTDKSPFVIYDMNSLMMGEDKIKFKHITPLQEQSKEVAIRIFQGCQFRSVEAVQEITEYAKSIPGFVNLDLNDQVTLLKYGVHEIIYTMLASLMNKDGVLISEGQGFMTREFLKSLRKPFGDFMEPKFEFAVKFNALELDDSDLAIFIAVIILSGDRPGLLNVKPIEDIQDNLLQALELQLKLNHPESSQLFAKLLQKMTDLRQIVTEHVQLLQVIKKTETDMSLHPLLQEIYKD
GST-hPXR-LBD, sequence (O75469 146-433 limits assumed): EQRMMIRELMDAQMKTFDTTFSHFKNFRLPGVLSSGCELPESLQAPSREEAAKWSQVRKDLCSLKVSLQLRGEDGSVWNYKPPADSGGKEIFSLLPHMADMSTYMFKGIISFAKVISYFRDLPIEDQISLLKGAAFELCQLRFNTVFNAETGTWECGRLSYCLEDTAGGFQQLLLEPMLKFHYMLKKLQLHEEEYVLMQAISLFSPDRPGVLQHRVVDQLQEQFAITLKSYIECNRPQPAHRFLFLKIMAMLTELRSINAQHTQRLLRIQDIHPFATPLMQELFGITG
RARα, sequence (P10276 183-417 limits assumed): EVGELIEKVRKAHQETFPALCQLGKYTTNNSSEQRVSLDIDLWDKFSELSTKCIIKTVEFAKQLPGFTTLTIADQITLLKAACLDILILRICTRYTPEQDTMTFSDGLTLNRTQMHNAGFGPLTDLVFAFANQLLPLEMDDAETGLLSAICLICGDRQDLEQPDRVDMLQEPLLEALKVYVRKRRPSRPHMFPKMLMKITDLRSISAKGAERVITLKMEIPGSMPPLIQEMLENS
AR-LBD, sequence (P10275 669-900 limits assumed): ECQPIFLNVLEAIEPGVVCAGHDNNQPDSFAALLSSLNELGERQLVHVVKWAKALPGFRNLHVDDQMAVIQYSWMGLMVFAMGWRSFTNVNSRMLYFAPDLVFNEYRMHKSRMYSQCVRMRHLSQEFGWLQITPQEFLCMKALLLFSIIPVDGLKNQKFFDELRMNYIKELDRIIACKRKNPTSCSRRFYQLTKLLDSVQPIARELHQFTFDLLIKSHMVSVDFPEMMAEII
RXRα-LBD, sequence (P19793 227-458 limits assumed): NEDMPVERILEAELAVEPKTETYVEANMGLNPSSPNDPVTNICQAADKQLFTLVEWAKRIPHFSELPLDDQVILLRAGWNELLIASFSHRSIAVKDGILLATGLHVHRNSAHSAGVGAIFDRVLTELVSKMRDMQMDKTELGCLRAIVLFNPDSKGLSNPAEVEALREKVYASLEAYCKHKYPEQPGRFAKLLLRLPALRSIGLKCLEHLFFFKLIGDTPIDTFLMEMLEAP
LXR α, sequence (Q13133 209-447 limits assumed): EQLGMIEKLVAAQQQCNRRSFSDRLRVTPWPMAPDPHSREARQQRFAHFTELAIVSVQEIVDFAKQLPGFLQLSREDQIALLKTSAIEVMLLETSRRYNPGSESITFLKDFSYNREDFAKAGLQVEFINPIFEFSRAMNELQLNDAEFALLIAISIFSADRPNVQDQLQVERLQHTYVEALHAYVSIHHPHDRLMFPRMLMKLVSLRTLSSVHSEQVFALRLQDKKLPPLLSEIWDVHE
TRβ-LBD, sequence (P10828 217-461 limits assumed): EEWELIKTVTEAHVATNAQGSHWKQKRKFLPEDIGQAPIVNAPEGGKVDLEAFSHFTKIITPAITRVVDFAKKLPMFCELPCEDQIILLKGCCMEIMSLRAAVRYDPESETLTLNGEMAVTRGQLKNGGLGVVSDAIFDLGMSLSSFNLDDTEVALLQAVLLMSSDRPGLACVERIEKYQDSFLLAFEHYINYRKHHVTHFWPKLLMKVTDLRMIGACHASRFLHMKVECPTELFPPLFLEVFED
ERβ-LBD, sequence (Q92731 264-498 limits assumed, species assumed): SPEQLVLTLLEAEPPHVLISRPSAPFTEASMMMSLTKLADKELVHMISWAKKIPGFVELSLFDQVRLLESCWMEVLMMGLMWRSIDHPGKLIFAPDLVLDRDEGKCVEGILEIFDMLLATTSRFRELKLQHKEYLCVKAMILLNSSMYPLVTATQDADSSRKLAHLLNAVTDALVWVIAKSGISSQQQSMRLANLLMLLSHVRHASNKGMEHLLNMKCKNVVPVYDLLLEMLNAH

## C=C1/C(=C\C=C2/CCC[C@]3(C)[C@@H]([C@H](C)CCCC(C)(C)O)CC[C@@H]23)C[C@@H](O)C[C@@H]1O [1,25(OH)2D3, 1α,25-dihydroxyvitamin D3, reference compound]
RAW264.7
  production of NO in comparison to vehicle: reduced the production of NO
IL-1β [1]
  IL-1β protein (HTRF): Reduced IL-1β protein

## C=C1/C(=C\C=C2/CCC[C@]3(C)[C@@H]([C@H](C)CC(=O)O)CC[C@@H]23)C[C@@H](O)C[C@@H]1O [CTA, (R)-3-((1R,3aS,7aR,E)-4-((Z)-2-((3S,5R)-3,5-dihydroxy-2-methylenecyclohexylidene)ethylidene)-7a-methyloctahydro-1H-inden-1-yl)butanoic acid]
hFXR
  activation of farnesoid X receptor: not activated
RARα
  activation of retinoic acid receptor: not activated
RAW264.7
  production of NO in comparison to vehicle: significant reduction
ERβ-LBD
  activation of estrogen receptor ERβ: not activated
HEK293 cells
  LD50 (Cell-titer Glo viability): 96.0 µM
VDR [2]
  level of activation of gene expression in comparison to 100 nM 1,25(OH)2D3: 30%
GST-hPXR-LBD
  binding to PXR: did not bind
RXRα-LBD
  activation of retinoid X receptor: not activated
LXR β
  activation of liver X receptor β: not activated
GST-CAR-LBD
  induction of CAR-coactivator interactions: did not bind to PXR or induce CAR-coactivator interactions
RAW264.7 cells
  cytotoxic effects (luminescence viability assay): absence of any cytotoxic effects
IL-1β [1]
  IL-1β protein (HTRF): Reduced IL-1β protein
ERα-LBD
  activation of estrogen receptor ERα: not activated
CYP24A1 [3]
  CYP24A1 upregulation in DU145 cells: 9 fold
IL-1β [4]
  IL-1β gene transcription (RT-PCR): reduction of gene transcription was observed
PPARγ-LBD
  activation of peroxisome proliferator-activated receptor: not activated
LXR α
  activation of liver X receptor α: not activated
TRα-LBD
  activation of thyroid receptor TRα: not activated
CYP24A1 [5]; Caco2, 18 h, co-treatment with 1,25(OH)2D3
  expression of CYP24A1 in the presence of 1,25(OH)2D3: strongly induced
CYP24A1 [5]; intestinal cells (Caco2), CTA at 10 μM
  CYP24A1 upregulation compared to lithocholic acid at 10 μM: 100 fold
[6]
  recruitment of SRC-1 to VDR LBD: induces recruitment of SRC-1
[7]
  antirachitic activity: antirachitic activity
AR-LBD
  activation of androgen receptor: not activated
TRβ-LBD
  activation of thyroid receptor TRβ: not activated
VDR [8]
  IC50: 72.2 µM
iNOS
  iNOS gene transcription (RT-PCR): reduction of gene transcription was observed

## C=C1/C(=C\C=C2/CCC[C@]3(C)[C@@H]([C@H](C)CC(=O)OC)CC[C@@H]23)C[C@@H](O)C[C@@H]1O [CTA-ME, Methyl (R)-3-((1R,3aS,7aR,E)-4-((Z)-2-((3S,5R)-3,5-dihydroxy-2-methylenecyclohexylidene)ethylidene)-7a-methyloctahydro-1H-inden-1-yl)butanoate]
HEK293 cells
  LD50 (Cell-titer Glo viability): 13.9 µM
VDR [2]
  level of activation of gene expression in comparison to 100 nM 1,25(OH)2D3: 30%
[7]
  antirachitic activity: antirachitic activity
VDR [8]
  IC50: 8.16 µM

## NHPMLMNLLKDN [coactivator MED1 NR2 peptide]
[9]
  binding result: binds
